Results taken from ChEMBL document CHEMBL5380865, “Linearization of the Brevicidine and Laterocidine Lipopeptides Yields Analogues That Retain Full Antibacterial Activity” (J Med Chem, 2023).
Converted amounts (≈) assume the structure as drawn. Blank lines part the entries; values can stand above or below the compound they belong to. Where a SMILES comes first, the peptide text is derived from it. [ ]: non-standard residue; d: D form. The star is where a group is joined. ξ: configuration not given here. Octanoyl(7-Me) = CC(C)CCCCCC(=O)*; Hexanoyl(4ξ-Me) = CCC(C)CCC(=O)*; dOrn = NCCC[C@@H](N)C(=O)O; Orn = NCCC[C@H](N)C(=O)O; Dap = NC[C@H](N)C(=O)O

Key:
[1] = test system: Klebsiella pneumoniae; experiment: Antibacterial activity Klebsiella pneumoniae ATCC 13883 assessed as inhibition of visible bacterial growth incubated for 18 hrs by microbroth dilution assay; assay type: functional
Method in brief: (§1)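 CLSI broth microdilution. Strains streaked from glycerol stocks onto blood agar (16 h, 37 °C); single colonies grown in TSB at 37 °C, 220 rpm, to OD600 about 0.5. Diluted in MHB to 2 × 10^5 CFU/mL and mixed 1:1 with compounds serially diluted in MHB from DMSO stocks (colistin from water stocks), polypropylene plates. Sealed, 18 h at 37 °C, 600 rpm. MIC taken as lowest concentration preventing visible growth, three technical replicates.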

[2] = test system: Escherichia coli; experiment: Antibacterial activity Escherichia coli MCR-1 assessed as inhibition of visible bacterial growth incubated for 18 hrs by microbroth dilution assay; assay type: functional
Method in brief: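 Colistin-resistant E. coli 25922 carrying MCR-1, grown from glycerol stock in kanamycin-supplemented TSB for 16 h at 37 °C, 220 rpm. Diluted 100-fold in kanamycin-supplemented TSB and grown to OD600 about 0.5, then diluted in MHB to 2 × 10^5 CFU/mL. Combined 1:1 with MHB serial dilutions of compounds. Sealed, 18 h at 37 °C, 600 rpm; lowest concentration without visible growth, triplicate technical replicates.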

[3] = test system: Escherichia coli; experiment: Antibacterial activity Escherichia coli ATCC 25922 assessed as inhibition of visible bacterial growth incubated for 18 hrs by microbroth dilution assay; assay type: functional; method in brief: as §1
[4] = test system: Pseudomonas aeruginosa; experiment: Antibacterial activity Pseudomonas aeruginosa PAO1 assessed as inhibition of visible bacterial growth incubated for 18 hrs by microbroth dilution assay; assay type: functional
Method in brief: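 CLSI broth microdilution. Colonies from blood agar (16 h, 37 °C) grown in TSB at 37 °C, 220 rpm, to OD600 about 0.5, then diluted in MHB to 2 × 10^5 CFU/mL. Added to DMSO-stock compounds serially diluted in MHB in polypropylene plates. Sealed, 18 h at 37 °C, 600 rpm. MIC = lowest concentration with no visible growth; three technical replicates.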

[5] = test system: Acinetobacter baumannii; experiment: Antibacterial activity Acinetobacter baumannii ATCC 17961 assessed as inhibition of visible bacterial growth incubated for 18 hrs by microbroth dilution assay; assay type: functional; method in brief: as §1
[6] = test system: Staphylococcus aureus; experiment: Antibacterial activity Staphylococcus aureus USA300 assessed as inhibition of visible bacterial growth incubated for 18 hrs by microbroth dilution assay; assay type: functional; method in brief: as §1
[7] = Hemolytic activity in sheep red blood cell assessed as hemolysis at 1 to 128 ug/ml incubated for 1 hrs relative to control; assay type: toxicity, cell-based, Ovis aries, Erythrocyte; conditions: sheep red blood cells (erythrocytes), at 1 to 128 µg/mL, dose 1-128 µg/ml, read-out: Activity
Method in brief: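 Defibrinated sheep erythrocytes washed five times in PBS with 0.002% Tween20 and normalized so the Triton control reads 2.5–3.0 at 415 nm. Mixed 1:1 with compound serial dilutions (128–1 μg/mL) and incubated 1 h at 37 °C, 500 rpm. Supernatant A415 is background-corrected with buffer and expressed as percent of 0.1% Triton X-100 (final). Run in triplicate.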

Compound: CCC(C)CCC(=O)N[C@H](CC(N)=O)C(=O)N[C@H](Cc1ccc(O)cc1)C(=O)N[C@H](Cc1c[nH]c2ccccc12)C(=O)N[C@H](CCCN)C(=O)N[C@@H](CCCN)C(=O)NCC(=O)N[C@H](CCCN)C(=O)N[C@@H](Cc1c[nH]c2ccccc12)C(=O)N[C@H](C(=O)N[C@H](C(=O)NCC(=O)N[C@@H](C)C(N)=O)[C@@H](C)CC)[C@@H](C)O (some centres undefined) ({Hexanoyl(4ξ-Me)}-[dN][dY][dW][dOrn][Orn]G[dOrn]WTIGA-NH2)
MIC [1]: 8 µg/mL (≈ 5.26 µM)
MIC [2]: 8 µg/mL (≈ 5.26 µM)
MIC [3]: 8 µg/mL (≈ 5.26 µM)
MIC [4]: 8 µg/mL (≈ 5.26 µM)
MIC [5]: 4 µg/mL (≈ 2.63 µM)
MIC [6]: > 32 µg/mL

Compound: CC[C@H](C)[C@H](NC(=O)[C@H](CN)NC(=O)[C@H](Cc1c[nH]c2ccccc12)NC(=O)[C@@H](CCCN)NC(=O)CNC(=O)[C@H](CCCN)NC(=O)[C@@H](CCCN)NC(=O)[C@@H](Cc1c[nH]c2ccccc12)NC(=O)[C@@H](Cc1ccc(O)cc1)NC(=O)[C@@H](CO)NC(=O)CCCCCC(C)C)C(=O)N[C@@H](CC(N)=O)C(=O)NCC(=O)NCC(N)=O ({Octanoyl(7-Me)}-[dS][dY][dW][dOrn][Orn]G[dOrn]W[Dap]INGG-NH2)
hemolysis at 1 h [7]: < 0.1%
MIC [4]: 18 µg/mL (≈ 11.2 µM)

MIC [2]: > 32 µg/mL
MIC [3]: > 32 µg/mL
Compound: CCC(C)CCC(=O)N[C@H](CC(N)=O)C(=O)N[C@H](Cc1ccc(O)cc1)C(=O)N[C@H](Cc1c[nH]c2ccccc12)C(=O)N[C@H](CCCN)C(=O)N[C@@H](CCCN)C(=O)NCC(=O)N[C@H](CCCN)C(=O)N[C@@H](Cc1c[nH]c2ccccc12)C(=O)N[C@@H](CC(=O)O)C(=O)N[C@H](C(=O)NCC(N)=O)[C@@H](C)CC (some centres undefined) ({Hexanoyl(4ξ-Me)}-[dN][dY][dW][dOrn][Orn]G[dOrn]WDIG-NH2)

MIC [2]: > 32 µg/mL
Compound: CC[C@H](C)[C@H](NC(=O)[C@@H](NC(=O)[C@H](Cc1c[nH]c2ccccc12)NC(=O)[C@@H](CCCN)NC(=O)CNC(=O)[C@H](C)NC(=O)[C@@H](CCCN)NC(=O)[C@@H](Cc1c[nH]c2ccccc12)NC(=O)[C@@H](Cc1ccc(O)cc1)NC(=O)[C@@H](CO)NC(=O)CCCCCC(C)C)[C@@H](C)O)C(=O)N[C@@H](CC(N)=O)C(=O)NCC(=O)NCC(N)=O ({Octanoyl(7-Me)}-[dS][dY][dW][dOrn]AG[dOrn]WTINGG-NH2)

Compound: CCC(C)CCC(=O)N[C@H](CC(N)=O)C(=O)N[C@H](Cc1ccc(O)cc1)C(=O)N[C@H](Cc1c[nH]c2ccccc12)C(=O)N[C@H](CCCN)C(=O)N[C@@H](CCCN)C(=O)NCC(=O)N[C@H](CCCN)C(=O)N[C@@H](Cc1c[nH]c2ccccc12)C(=O)N[C@H](C(=O)N[C@@H](C)C(=O)NCC(=O)N[C@@H](CO)C(N)=O)[C@@H](C)O (some centres undefined) ({Hexanoyl(4ξ-Me)}-[dN][dY][dW][dOrn][Orn]G[dOrn]WTAGS-NH2)
MIC [1]: > 32 µg/mL
MIC [2]: > 32 µg/mL
MIC [3]: > 32 µg/mL
MIC [4]: 16 µg/mL (≈ 10.7 µM)
MIC [5]: > 32 µg/mL
MIC [6]: > 32 µg/mL

Compound: CCC(C)CCC(=O)N[C@H](CC(N)=O)C(=O)N[C@H](Cc1ccc(O)cc1)C(=O)N[C@H](Cc1c[nH]c2ccccc12)C(=O)N[C@H](CCCN)C(=O)N[C@@H](CCCN)C(=O)N[C@@H](C)C(=O)N[C@H](CCCN)C(=O)N[C@@H](Cc1c[nH]c2ccccc12)C(=O)N[C@H](C(=O)N[C@H](C(=O)NCC(=O)N[C@@H](CO)C(N)=O)[C@@H](C)CC)[C@@H](C)O (some centres undefined) ({Hexanoyl(4ξ-Me)}-[dN][dY][dW][dOrn][Orn]A[dOrn]WTIGS-NH2)
MIC [1]: > 32 µg/mL
MIC [2]: 32 µg/mL (≈ 20.6 µM)
MIC [3]: 32 µg/mL (≈ 20.6 µM)
MIC [4]: 32 µg/mL (≈ 20.6 µM)
MIC [5]: 32 µg/mL (≈ 20.6 µM)
MIC [6]: > 32 µg/mL

Compound: CCC(C)CCC(=O)N[C@H](CC(N)=O)C(=O)N[C@H](Cc1ccc(O)cc1)C(=O)N[C@H](Cc1c[nH]c2ccccc12)C(=O)N[C@H](CCCN)C(=O)N[C@@H](C)C(=O)NCC(=O)N[C@H](CCCN)C(=O)N[C@@H](Cc1c[nH]c2ccccc12)C(=O)N[C@H](C(=O)N[C@H](C(=O)NCC(=O)N[C@@H](CO)C(N)=O)[C@@H](C)CC)[C@@H](C)O (some centres undefined) ({Hexanoyl(4ξ-Me)}-[dN][dY][dW][dOrn]AG[dOrn]WTIGS-NH2)
MIC [1]: > 32 µg/mL
MIC [2]: > 32 µg/mL
MIC [3]: > 32 µg/mL
MIC [4]: 32 µg/mL (≈ 21.4 µM)
MIC [5]: > 32 µg/mL
MIC [6]: > 32 µg/mL
